The source of these data is publication PMC5207485 (Bioorganic & medicinal chemistry, 2016).

Like-named read-outs stand apart in the source and are kept apart here.

The nature of data set [1]: Plasma concentration of ALS-I-41 after IN or IM administration. It is filed as in vivo, rhesus macaque. The following applies: for Time Plasma Max: male rhesus.
Data set [2] can be described thus: CSF concentration of ALS-I-41 after IN or IM administration. It is filed as in vivo, rhesus macaque. The following applies: for Time Max: macaque CSF; for Ave Max in CSF / Time CSF Max: male rhesus. Put shortly:
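Four male rhesus macaques (5 yr, 9–13 kg) under IM Telazol (4–5 mg/kg) with IV propofol drip (10 mg/kg/hr). Test compound in propylene glycol, given IN by face-mask pediatric nebulizer over 8 min (dose from nebulizer residue) or IM 6.15 mg into the inner thigh. Lumbar CSF was analysed unprocessed by LC-MS/MS in duplicate (C18, 70:30:0.1 water/methanol/formic acid). Detection limit ~1 pg/ml; blood-contaminated samples excluded.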

For the next data set, the target named is human OXTR. The following applies: displacing [^3H]OT at a concentration of 2 nM; cited from earlier work.
The conditions of data set [3]: rhesus macaque, intravenous dose; cited from earlier work.
Data set [4] in a line: PET scan of [18F]ALS-I-41 in a cynomolgus macaque, IV bolus. The data set is classed as in vivo, cynomolgus macaque (Macaca fascicularis). Put shortly: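 Single male cynomolgus macaque (8.1 kg), Telazol 3 mg/kg IM, then intubated and ventilated on 1–2% isoflurane in oxygen with continuous vital monitoring. 5 mCi of the [18F]tracer given IV, then brain PET for 2 h, co-registered to the animal's MRI. Summed frames at 9–26 min and 90–120 min post-injection were used to assess distribution.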

The conditions of data set [5]: titi monkey models; cited from earlier work.
Data set [6] can be described thus: PET imaging of [18F]ALS-I-41 in Sprague-Dawley rats. The data set is classed as in vivo. Particulars: rat PET. The gist of the method: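 Female Sprague-Dawley rats (200–330 g), isoflurane induction 4–5% and maintenance 1–2% in oxygen, vitals and temperature monitored. [18F]tracer was given IM at 340–390 μCi in 100 μl above the knee, with scanning from 15 min post-injection, or as a 30 min tail-vein infusion of 250–310 μCi in 10% ethanol/saline by syringe pump. 2 h PET with Co-57 attenuation correction; time-activity curves for whole brain, arm muscle and skull.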

For data set [7] the following is noted: IN 24 IU OT, 75 minutes post administration, baseline 20 pg/ml; cited from earlier work.
Data set [8] in a line: CSF OT levels after IV and IN nasal spray OT, maximum 5 IU/kg. The data set is classed as in vivo. The following applies: macaque, maximum of 5 IU/kg OT, same calculation from data of ref 38.
The conditions of data set [9]: macaque, IN nasal spray, maximum of 5 IU/kg OT; cited from earlier work.
Where [10] appears, read: aerosolized IN high dose, ave dose 7690 μg.
Where [11] appears, read: aerosolized IN low dose, ave dose 202 μg.
The mark [12] stands for this setting: rhesus, IN 7.5 mg target dose vs low dose.

By Ki is commonly meant a dissociation constant, usually derived from enzyme kinetics or from competition with a known ligand. Consider `CS(=O)(=O)N1CCC(Oc2ccc(CC(=O)N3CCC(N4C(=O)CCc5ccccc54)CC3)c(OCCF)c2)CC1` [ALS-I-41], for which the “Time Plasma Max” value in data set [1] (IM, dose 6150 μg) was found to be 60 m; in [1] (setting [10]), 15 m; in data set [1] (setting [11]), 5 m. In addition, in [1] (setting [12]), the “increase in plasma concentrations, high dose IN in comparison to low dose IN” value was found to be 150 fold. Further, the “Time Max” value in data set [2] (IM 6.15 mg) came to 120 m; in [2] (IN 7.69 mg), 60 m. Moreover, in data set [2] (macaque, after IN or IM administration), the “time retained within the brain” value is reported as “over 2 hours”. In addition, the “Ave Max in CSF” value in data set [2] (IM, dose 6150 μg) came to 478 pg/mL; in [2] (setting [10]), 97.2 pg/mL; in data set [2] (setting [11]), 7.36 pg/mL. The “Time CSF Max” value was determined as 120 m in data set [2] (IM, dose 6150 μg); 60 m in data set [2] (setting [10]); 120 m in data set [2] (setting [11]). In addition, the brain penetration entry in [2] (rhesus macaque, via CSF extraction and PET imaging) is on record as “mild brain penetrant”. For the same compound, the “increase in CSF concentration, high dose IN in comparison to low dose IN” value in [2] (setting [12]) is on record as 14 fold. Besides, at human OXTR, the inhibition constant (Ki) was 0.016 µM.
In the case of `Cc1ccccc1N1CCN(S(=O)(=O)CC23CCC(CC2NC(=O)C(N)CCS(C)(=O)=O)C3(C)C)CC1` [L-368,899], the “time remaining in the CSF post injection” value in [3] is recorded as “over 250 minutes”.
With `CS(=O)(=O)N1CCC(Oc2ccc(CC(=O)N3CCC(N4C(=O)CCc5ccccc54)CC3)c(OCC[18F])c2)CC1` [[^18F]ALS-I-41], the “time at which distribution of the tracer throughout the entire brain peaked” value in data set [4] (cynomolgus macaque, 5 mCi IV bolus) was in the range of 15 to 30 min. Further, the “brain uptake versus neck muscle tissue (TAC)” value in data set [4] (cynomolgus macaque, 5 mCi IV, 2 hour scan) is “only a fraction of the dose reaches the brain”. Besides, the “tracer remaining in the thalamic region at the end of the scan” value in [4] (cynomolgus macaque, 2 hour scan) is “very little remained”. In addition, the bone uptake result in data set [4] (monkey model (macaque PET scan)) is “no significant bone uptake detected”. In addition, the brain penetration entry in data set [5] is listed as “no significant brain penetration”. In addition, the “metabolism suggested by rapid uptake in the bone” value in data set [6] was “rapidly metabolized on first pass”.
For oxytocin [OT], in data set [7], the “OT levels in human CSF post administration” value is 30 pg/mL. Also, in data set [8], the “maximum reported CSF OT increase” value is given as around 22 pM. In data set [9], the “change of CSF OT” value is recorded as “no significant change”.
